A selection: hits, their analogues and other compounds. The true share with any hit is near 4.9%.
NPY-Y2 antag: antagonists of human neuropeptide Y receptor Y2. P49146. inhibition, % at 2.7 µM. NPY-Y2 expressing cells, antagonist mode. AID 793. 140,000 compounds, 0.99% hits; in the data active means inhibition above about 17%
Target sequence (P49146 whole entry, looked up): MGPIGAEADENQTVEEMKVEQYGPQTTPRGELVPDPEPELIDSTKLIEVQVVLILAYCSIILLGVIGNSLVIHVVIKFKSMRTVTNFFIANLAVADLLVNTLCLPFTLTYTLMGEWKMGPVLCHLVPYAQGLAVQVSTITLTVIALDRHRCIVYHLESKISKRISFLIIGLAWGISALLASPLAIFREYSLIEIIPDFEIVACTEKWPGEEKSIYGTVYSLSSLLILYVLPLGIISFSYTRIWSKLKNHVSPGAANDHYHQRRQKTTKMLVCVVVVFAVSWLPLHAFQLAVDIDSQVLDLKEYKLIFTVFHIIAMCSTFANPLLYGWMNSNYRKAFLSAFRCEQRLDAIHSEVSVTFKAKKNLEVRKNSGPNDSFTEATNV
NPY1 pot ag: human NPY-Y1 potentiation or agonism, primary screen; P25929; NPY-Y1 expressing cells, potentiator/agonist activation; activation, % at 3.6 µM; 220,000 compounds, 0.37% hits; AID 1304; in the data active means activation above about 33%, passing the limit was not always enough;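 further: cells stimulated with NPY at EC10 then isoproterenol at EC100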
RAM inhibit: inhibitors of the yeast RAM network. inhibition, % at 50 µM. 190,000 compounds, 1.8% hits. S. cerevisiae dse1pr::URA3 reporter, 5-FOA growth OD615, 2 d; analog-sensitive cbk1-as2 kinase mutant strain;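 active means inhibition above a set limit, 3 SD over mean compound inhibition, cut at about 8.4% in these data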;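 further: inhibition rescues growth on 5-FOA so higher OD means more RAM inhibition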
NPY-Y1 antag: antagonists of human neuropeptide Y receptor Y1 | HEK293-CNG Y1 cells, membrane potential fluorescence; NPY at EC95, then isoproterenol | 200,000 compounds, 1% hits | inhibition, % at 3.6 µM | P25929;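 active means inhibition above the campaign mean inhibition of all tested compounds plus 3 SD, cut at about 20% in these data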
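Material: HEK293 Y1/CNG channel cell line | Also added: NPY (25 nM), isoproterenol (1 µM), Ro 20-1724 (25 µM) | Compound: One concentration, 3.6 µM, in 0.4% DMSO | Schedule: 3 h dye uptake, 1 h room-temperature compound, 45 min post-isoproterenol | Signal: Membrane-potential fluorescent dye readout | Read-out: % inhibition of NPY effect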
WT yeast gro inh: growth inhibition of WT yeast, mitochondrial fusion screen; inhibition, % at 10 µM; 190,000 compounds, 2.1% hits; mitochondrial fusion phenotypic screen, WT strain; in the data active means inhibition above about 58%; tested in S. cerevisiae
NPY2 pot ag: potentiates or activates human NPY-Y2 receptor. P49146. cells expressing NPY-Y2, potentiator/agonist read-out. activation, % at 3.6 µM. 220,000 compounds, 0.45% hits. AID 1359; in the data active means activation above about 27%;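 further: cells stimulated with NPY near EC25 plus isoproterenol at EC100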
Each line names hits and unclear results; the compound was inactive in the other large screens.

COc1ccc(CNCc2cn(-c3cccc(F)c3)nc2-c2ccc(C)o2)cc1	WT yeast gro inh 71 (no result: NPY-Y2 antag)
CC1CCCCC1n1c(=S)[nH]c2ccccc2c1=O (configuration not stated)	WT yeast gro inh 75.5
CCOc1ccccc1N=CC1=C(O)CC(c2ccccc2)CC1=O (configuration not stated)	RAM inhibit 11 (no result: NPY-Y2 antag)
O=C(CSc1cc(Cl)ccc1Cl)NCC(=O)Nc1ccc(F)c(F)c1F	RAM inhibit 9.4
Cc1ccc(C(=O)Oc2cccc(NC(=O)c3ccccc3)c2)cc1C	RAM inhibit 10.5
Cc1cc(C)n(-c2nc(NCCN(C)C)c3c4c(sc3n2)CCCC4)n1	none (no result: NPY-Y2 antag, RAM inhibit, NPY-Y1 antag, WT yeast gro inh)
N/C(=N\c1nc2ccccc2o1)NC(=O)c1cccc(Cl)c1	none (no result: NPY-Y2 antag, RAM inhibit, NPY-Y1 antag, WT yeast gro inh)
Cc1ccc(CSc2nc3c(c(N(C)C)n2)CCCC3)cc1	WT yeast gro inh 78
C=CCn1c(SCC(=O)NC2CCCCC2)nnc1-c1sc(N)nc1C	none
CC(C)OC(=O)c1c(-c2ccc(C(C)C)cc2)csc1NC(=O)C1CCCO1 (configuration not stated)	WT yeast gro inh 70
CCOC(=O)C1CCN(CC(O)COCc2ccc3c(c2)OCO3)CC1 (configuration not stated)	none (no result: NPY-Y2 antag)
Cc1cccc2nc(-c3ccco3)c(Nc3ccccc3)n12	NPY1 pot ag 47, NPY2 pot ag 34 (no result: NPY-Y2 antag)
Cc1ccccc1NC(=O)C1CCCN1S(=O)(=O)c1cccc2cccnc12 (configuration not stated)	none
C=CCn1c(SCC(=O)Nc2sc(C)c(C)c2C(=O)OCC)nnc1-c1sc(N)nc1C	RAM inhibit 11
NC(=O)N/N=C(/CCCCCC/C(=N\NC(N)=O)c1ccccc1)c1ccccc1	none (no result: NPY-Y2 antag, RAM inhibit, NPY-Y1 antag, WT yeast gro inh)
COc1cccc(OC)c1OCCCN1CCOCC1	none
CC1(C)Cc2c(c(N3CCOCC3)nc3sc(-c4ccc(C(=O)O)o4)c(N)c23)CO1	none
CCOC(=O)N1CCC(NC(=O)C2CCCN(S(=O)(=O)c3cccc4nsnc34)C2)CC1 (configuration not stated)	none
Fc1ccc(C2=CC(c3ccc(Br)o3)n3ncnc3N2)cc1 (configuration not stated)	none
O=C(NC1CCCC1)c1ccc(COCC(F)(F)F)o1	none
COc1cc(OC)cc(C(=O)N[C@H](C(=O)OCC(=O)Nc2ccc(F)c(F)c2)C(C)C)c1	RAM inhibit 8.6
O=C(c1nn(Cc2ccccc2)c(=O)c2ccccc12)N1CCc2ccccc2C1	none
O=C(CSc1nnc(Nc2ccccc2F)s1)Nc1cccc(S(=O)(=O)N2CCCCC2)c1	RAM inhibit 10
COc1ccc(-c2cc(C3CCN(c4cc(Cl)nc(N)n4)CC3)[nH]n2)cc1	WT yeast gro inh 62
COC(=O)N/N=C/c1cn(Cc2c(Cl)cccc2Cl)c2ccccc12	WT yeast gro inh 63
Cc1ccc(-c2csc(C3=C(O)CN(NC(=O)c4ccc([N+](=O)[O-])cc4)C3=N)n2)cc1	RAM inhibit 8.6 (no result: NPY-Y2 antag)
COc1ccc(NC(=S)N(Cc2ccccn2)Cc2ccccc2Cl)cc1	WT yeast gro inh 74.8 (no result: NPY-Y2 antag)
COc1ccc(CCNC(=O)C2CCN(Cc3nc(-c4ccccc4F)oc3C)CC2)cc1OC	none
Cc1cc(N/N=C/c2cccc(Cl)c2)nc(-n2nc(C)cc2C)n1	none (no result: NPY-Y2 antag, RAM inhibit, NPY-Y1 antag, WT yeast gro inh)
CCOC(=O)C1=C(c2cccc(Oc3ccccc3)c2)NC(=S)NC1C (configuration not stated)	WT yeast gro inh 64.2
COc1cccc(-n2c(SCC(=O)NCCC3=CCCCC3)nc3n[nH]c(C)c3c2=N)c1	none
CC(C)(C)Nc1nc(N2CCCC2)nc(N2CCCC2)n1	none
COc1ccc(C2C(Oc3ccccc3)C(=O)N2c2ccc(C)c(C)c2)cc1OC (configuration not stated)	none (no result: RAM inhibit, WT yeast gro inh)
CCCCNC(=O)c1cc(-c2ccc(OC)c(OC)c2)on1	none
COc1cccc(NC(=O)CN2C(=O)NC(C)(CC(C)C)C2=O)c1 (configuration not stated)	none (no result: NPY-Y2 antag)
Cc1ccc2nc(-c3ccccc3O)c(Nc3ccc4c(c3)OCCO4)n2c1	none
S=C(NCCCN1CCOCC1)N1CCN(c2nc(-c3ccc(Cl)cc3)cs2)CC1	WT yeast gro inh 89 (no result: NPY-Y2 antag)
CC(=O)c1cc(Cc2csc(C(C)=O)c2)cs1	none (no result: RAM inhibit)
COc1ccc(CC2(CO)CCN(Cc3cnn(-c4ccccc4OC)c3)CC2)cc1	none (no result: NPY-Y2 antag)
CN1CCN(c2nc(-c3ccccc3)c3cc(Cl)ccc3n2)CC1	none
CCCCC(c1nnnn1CC1CCCO1)N1CCN(c2ccccc2)CC1 (configuration not stated)	none (no result: NPY-Y2 antag)
Cc1ccc(N(C(=O)c2ccccc2Cl)C2=NC(C)CS2)c(C)c1 (configuration not stated)	WT yeast gro inh 72.3
Cc1ccccc1-c1nnc(SCc2ccc(F)cc2)o1	WT yeast gro inh 60
O=C(Oc1ccc2c(-c3ccccc3)cc(=O)oc2c1)C1CCCCC1	RAM inhibit 9.3
O=C(NC1CCCC1)C(c1cccs1)N(C(=O)c1ccno1)c1ccccc1 (configuration not stated)	none
CCn1c(=S)[nH]c2c(c1=O)C(C)(C)Cc1ccccc1-2	none (no result: NPY-Y2 antag)
COc1ccc(OCC(O)Cn2ccnc2C)cc1 (configuration not stated)	none
CC(=O)Nc1ccc(NC(=O)Cc2ccc(F)cc2)cc1	none (no result: NPY-Y2 antag)
CC(C)CC(=O)N1CCN(S(=O)(=O)c2ccc(Cl)cc2)CC1	none (no result: NPY-Y2 antag)
Cc1cc(=O)cc(C)n1-c1ccccc1N1CCOCC1	none
CC1CCN(c2nc(Cl)nc(Nc3ccc([N+](=O)[O-])cc3)n2)CC1	WT yeast gro inh 78.2
Fc1ccc(N2CCN(c3nc(CN4CCOCC4)nc4scc(-c5ccccc5)c34)CC2)cc1	WT yeast gro inh 78 (no result: NPY-Y2 antag)
CC(=O)c1ccc2c(c1)N(C)c1ccccc1S2	none
COc1ccc(C2=NOC(C(=O)Nc3ccc(C)cc3)C2)cc1OC (configuration not stated)	RAM inhibit 9.2
Cc1ccc(NC(=S)NCC2CCCO2)cc1 (configuration not stated)	none
COC(=O)c1c(NC(=O)c2ccc(OC(C)C)cc2)sc2c1CC(C)(C)NC2(C)C	none (no result: NPY-Y2 antag)
CCCCc1c(C)nc2ccc(Br)cc2c1SCCC#N	WT yeast gro inh 60
CCCc1c(C)[nH]c2ccc(NC(C)=O)cc2c1=O	WT yeast gro inh 69
CCCCc1ccc(NC(=S)NCCc2ccc(F)cc2)cc1	WT yeast gro inh 68.4 (no result: NPY-Y2 antag)
Clc1ccc2oc(-c3ccccc3)cc(=NCCCN3CCOCC3)c2c1	WT yeast gro inh 63 (no result: NPY-Y2 antag)
NC(=O)COC(=O)c1ccc(Cl)c(S(=O)(=O)N(Cc2ccccc2)c2ccc(Cl)cc2)c1	WT yeast gro inh 77
CC(C)C(c1nnnn1C1CCCC1)N1c2ccccc2CC1C (configuration not stated)	WT yeast gro inh 64
CCOc1ccccc1C(=O)N[C@H](C(=O)OCc1cc(=O)oc2cc(C)ccc12)C(C)C	RAM inhibit 9.7
COc1ccc(OC)c(-c2cc(C3CCN(c4cc(Cl)nc(N)n4)CC3)[nH]n2)c1	WT yeast gro inh 66
CC(=O)N(C)c1ccc(NS(=O)(=O)c2cc(Cl)ccc2Cl)cc1	NPY-Y1 antag 21 (no result: NPY-Y2 antag)
